Test results reported in ChEMBL document CHEMBL4609978, “Synthesis and evaluation of 2'-dihalo ribonucleotide prodrugs with activity against hepatitis C virus” (Bioorg Med Chem, 2020).

Test system: not listed separately
Test: Stability in human plasma assessed as parent compound remaining after 4 hrs
Type: ADME, cell-free
Details: read-out: Stability
Procedure, shortened: (§1)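 Prodrug incubated 4 h at 37 °C in dog or human plasma; result given as percent parent remaining.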

SMILES	remaining at 4 h [%]
CC(C)OC(=O)[C@H](C)N[P@](=O)(OC[C@H]1O[C@@H](n2ccc(=O)[nH]c2=O)[C@@](F)(Br)[C@@H]1O)Oc1ccccc1	100

Test system: not listed separately
Test: Cytotoxicity against human HuH7 cells assessed as reduction in cell viability
Type: cell-based, Huh-7
Details: read-out: TD50 (the source's name)

SMILES	CC50 [µM]
CC(C)OC(=O)[C@H](C)N[P@](=O)(OC[C@H]1O[C@@H](n2ccc(=O)[nH]c2=O)[C@@](F)(Br)[C@@H]1O)Oc1ccccc1	> 100

Test system: Hepatitis C virus
Test: Antiviral activity against HCV genotype 1b Con1 expressing NS5B S282T mutant infected in human HuH7 replicon cells assessed as inhibition of viral replication after 4 days by luciferase reporter gene based assay
Type: functional, organism-based, Hepacivirus hominis
Details: subtype 1b Con1, Huh-7, 96 h

SMILES	EC50 [µM]
CC(C)OC(=O)[C@H](C)N[P@](=O)(OC[C@H]1O[C@@H](n2ccc(=O)[nH]c2=O)[C@@](F)(Br)[C@@H]1O)Oc1ccccc1	0.134

Test system: not listed separately
Test: Unbound drug level in human plasma
Type: ADME, cell-free
Details: not given

SMILES	fraction unbound
CC(C)OC(=O)[C@H](C)N[P@](=O)(OC[C@H]1O[C@@H](n2ccc(=O)[nH]c2=O)[C@@](F)(Br)[C@@H]1O)Oc1ccccc1	0.43

Test system: Hepatitis C virus
Test: Antiviral activity against HCV genotype 2a expressing wild type NS5B infected in human HuH7 replicon cells assessed as inhibition of viral replication after 4 days by luciferase reporter gene based assay
Type: functional, organism-based, Hepacivirus hominis
Details: subtype 2a, Huh-7, 96 h

SMILES	EC50 [µM]
CC(C)OC(=O)[C@H](C)N[P@](=O)(OC[C@H]1O[C@@H](n2ccc(=O)[nH]c2=O)[C@@](F)(Br)[C@@H]1O)Oc1ccccc1	0.189

Test system: Hepatitis C virus
Test: Antiviral activity against HCV genotype 2a expressing NS5B S282T mutant infected in human HuH7 replicon cells assessed as inhibition of viral replication after 4 days by luciferase reporter gene based assay
Type: functional, organism-based, Hepacivirus hominis
Details: subtype 2a, Huh-7, 96 h

SMILES	EC50 [µM]
CC(C)OC(=O)[C@H](C)N[P@](=O)(OC[C@H]1O[C@@H](n2ccc(=O)[nH]c2=O)[C@@](F)(Br)[C@@H]1O)Oc1ccccc1	0.308

Test system: Hepatitis C virus
Test: Antiviral activity against HCV genotype 1b Con1 infected in human HuH7 replicon cells assessed as inhibition of viral replication after 3 days by luciferase reporter gene assay
Type: functional, organism-based, Hepacivirus hominis
Details: subtype 1b Con1, Huh-7, 72 h
Procedure, shortened: (§2)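 Stable subgenomic replicon cell lines (genotype 1a-H77 or 1b-Con1) carrying a luciferase reporter; compounds added in DMEM with 5% FBS, cells incubated 3 days with or without compound, then lysed and luciferase activity read; EC50 from nonlinear regression fit to 4-parameter logistic equation.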

SMILES	EC50 [µM]
CC(C)OC(=O)[C@H](C)N[P@](=O)(OC[C@H]1O[C@@H](n2ccc(=O)[nH]c2=O)[C@@](F)(Br)[C@@H]1O)Oc1ccccc1	0.087 to 0.095

Test system: Hepatitis C virus
Test: Antiviral activity against HCV genotype 1b Con1 expressing wild type NS5B infected in human HuH7 replicon cells assessed as inhibition of viral replication after 4 days by luciferase reporter gene based assay
Type: functional, organism-based, Hepacivirus hominis
Details: subtype 1b Con1, Huh-7, 96 h

SMILES	EC50 [µM]
CC(C)OC(=O)[C@H](C)N[P@](=O)(OC[C@H]1O[C@@H](n2ccc(=O)[nH]c2=O)[C@@](F)(Br)[C@@H]1O)Oc1ccccc1	0.0152

Test system: not listed separately
Test: Prodrug conversion in Beagle dog liver assessed as nucleotide triphosphate level at 5 mg/kg, po co-dosed with 5 mg/kg sofosbuvir measured after 24 hrs by LC-MS/MS analysis
Type: ADME, organism-based, Canis lupus familiaris
Details: in vivo
Procedure, shortened: (§3)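 Beagle dogs (3 per time point) given single oral prodrug 5 mg/kg in EtOH:PEG-400:Phosal 53 MCT (10:30:60, w/w), cassette-dosed with sofosbuvir 5 mg/kg as internal standard; liver biopsies at 4 or 24 h, flash frozen, triphosphate measured by LC-MS/MS.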

SMILES	Drug metabolism [µM]
CC(C)OC(=O)[C@H](C)N[P@](=O)(OC[C@H]1O[C@@H](n2ccc(=O)[nH]c2=O)[C@@](F)(Br)[C@@H]1O)Oc1ccccc1	8.87

Test system: not listed separately
Test: Stability in dog plasma assessed as parent compound remaining after 4 hrs
Type: ADME, cell-free, Canis lupus familiaris
Details: read-out: Stability
Procedure, shortened: as §1

SMILES	remaining at 4 h [%]
CC(C)OC(=O)[C@H](C)N[P@](=O)(OC[C@H]1O[C@@H](n2ccc(=O)[nH]c2=O)[C@@](F)(Br)[C@@H]1O)Oc1ccccc1	86

Test system: not listed separately
Test: Intrinsic clearance in human hepatocytes
Type: ADME, cell-based, Hepatocyte
Details: read-out: CLH (converted)

SMILES	CLint scaled [mL/min/kg]
CC(C)OC(=O)[C@H](C)N[P@](=O)(OC[C@H]1O[C@@H](n2ccc(=O)[nH]c2=O)[C@@](F)(Br)[C@@H]1O)Oc1ccccc1	257

Test system: not listed separately
Test: Prodrug conversion in Beagle dog liver assessed as nucleotide triphosphate level at 5 mg/kg, po administered as single dose measured after 4 hrs by LC-MS/MS analysis
Type: ADME, organism-based, Canis lupus familiaris
Details: in vivo

SMILES	Drug metabolism [µM]
CC(C)OC(=O)[C@H](C)N[P@](=O)(OC[C@H]1O[C@@H](n2ccc(=O)[nH]c2=O)[C@@](F)(Br)[C@@H]1O)Oc1ccccc1	11.5

Test system: Hepatitis C virus
Test: Potency index, ratio of sofosbuvir EC50 to compound EC50 for HCV genotype 1a H77 infected in human HuH7 replicon cells assessed as inhibition of viral replication after 3 days by luciferase reporter gene assay
Type: functional, Hepacivirus hominis, subtype 1a H77, Huh-7
Details: not given
Procedure, shortened: (§4)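 Stable subgenomic luciferase-reporter replicon Huh-7 lines, genotype 1a-H77 or 1b-Con1. Test compound and sofosbuvir comparator each run in DMEM with 5% FBS for 3 days. Cells lysed and luciferase activity read. EC50 obtained by nonlinear regression to a 4-parameter logistic equation. Index is sofosbuvir EC50 divided by compound EC50, both from this assay.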

SMILES	Ratio EC50
CC(C)OC(=O)[C@H](C)N[P@](=O)(OC[C@H]1O[C@@H](n2ccc(=O)[nH]c2=O)[C@@](F)(Br)[C@@H]1O)Oc1ccccc1	2 - 3

Test system: not listed separately
Test: Unbound drug level in dog plasma
Type: ADME, cell-free, Canis lupus familiaris
Details: not given

SMILES	fraction unbound
CC(C)OC(=O)[C@H](C)N[P@](=O)(OC[C@H]1O[C@@H](n2ccc(=O)[nH]c2=O)[C@@](F)(Br)[C@@H]1O)Oc1ccccc1	0.367

Test system: Hepatitis C virus
Test: Potency index, ratio of sofosbuvir EC50 to compound EC50 for HCV genotype 1b Con1 infected in human HuH7 replicon cells assessed as inhibition of viral replication after 3 days by luciferase reporter gene assay
Type: functional, Hepacivirus hominis, subtype 1b Con1, Huh-7
Details: not given
Procedure, shortened: as §4

SMILES	Ratio EC50
CC(C)OC(=O)[C@H](C)N[P@](=O)(OC[C@H]1O[C@@H](n2ccc(=O)[nH]c2=O)[C@@](F)(Br)[C@@H]1O)Oc1ccccc1	2 - 3

Test system: Hepatitis C virus
Test: Antiviral activity against HCV genotype 1b Con1 over expressing CES1 infected in human HuH7 replicon cells assessed as inhibition of viral replication after 3 days by luciferase reporter gene assay
Type: functional, organism-based, Hepacivirus hominis
Details: subtype 1b Con1, Huh-7, 72 h

SMILES	EC50 [µM]
CC(C)OC(=O)[C@H](C)N[P@](=O)(OC[C@H]1O[C@@H](n2ccc(=O)[nH]c2=O)[C@@](F)(Br)[C@@H]1O)Oc1ccccc1	0.056

Test system: not listed separately
Test: Prodrug conversion in Beagle dog liver assessed as nucleotide triphosphate level at 5 mg/kg, po co-dosed with 5 mg/kg sofosbuvir measured after 4 hrs by LC-MS/MS analysis
Type: ADME, organism-based, Canis lupus familiaris
Details: in vivo
Procedure, shortened: as §3

SMILES	Drug metabolism [µM]
CC(C)OC(=O)[C@H](C)N[P@](=O)(OC[C@H]1O[C@@H](n2ccc(=O)[nH]c2=O)[C@@](F)(Br)[C@@H]1O)Oc1ccccc1	7.39

Test system: Hepatitis C virus
Test: Antiviral activity against HCV genotype 4a expressing wild type NS5B infected in human HuH7 replicon cells assessed as inhibition of viral replication after 4 days by luciferase reporter gene based assay
Type: functional, organism-based, Hepacivirus hominis
Details: subtype 4a, Huh-7, 96 h

SMILES	EC50 [µM]
CC(C)OC(=O)[C@H](C)N[P@](=O)(OC[C@H]1O[C@@H](n2ccc(=O)[nH]c2=O)[C@@](F)(Br)[C@@H]1O)Oc1ccccc1	0.0257

Test system: not listed separately
Test: Prodrug conversion in Beagle dog liver assessed as nucleotide triphosphate level at 5 mg/kg, po administered as single dose measured after 24 hrs by LC-MS/MS analysis
Type: ADME, organism-based, Canis lupus familiaris
Details: in vivo

SMILES	Drug metabolism [µM]
CC(C)OC(=O)[C@H](C)N[P@](=O)(OC[C@H]1O[C@@H](n2ccc(=O)[nH]c2=O)[C@@](F)(Br)[C@@H]1O)Oc1ccccc1	6.61

Test system: not listed separately
Test: Prodrug conversion in human primary hepatocytes assessed as nucleotide triphosphate level at 100 uM incubated for 4 hrs followed by compound wash-out for 20 hrs and measured following 4 hrs incubation period by LC-MS/MS analysis
Type: ADME, cell-based, Hepatocyte
Details: not given
Procedure, shortened: (§5)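 Cryopreserved primary human hepatocytes plated ~55,000 viable cells/well on collagen, medium changed after 4–6 h to Williams E maintenance medium with Geltrex 0.35 mg/mL, overnight at 37 °C; prodrug 100 µM for 4 h, then washed; second plate held a further 20 h drug-free; cells washed with ice-cold HBSS, triphosphate measured by LC-MS/MS at 4 or 24 h.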

SMILES	Drug metabolism [µM]
CC(C)OC(=O)[C@H](C)N[P@](=O)(OC[C@H]1O[C@@H](n2ccc(=O)[nH]c2=O)[C@@](F)(Br)[C@@H]1O)Oc1ccccc1	192

Test system: Hepatitis C virus
Test: Antiviral activity against HCV genotype 3a expressing NS5B S282T mutant infected in human HuH7 replicon cells assessed as inhibition of viral replication after 4 days by luciferase reporter gene based assay
Type: functional, organism-based, Hepacivirus hominis
Details: subtype 3a, Huh-7, 96 h

SMILES	EC50 [µM]
CC(C)OC(=O)[C@H](C)N[P@](=O)(OC[C@H]1O[C@@H](n2ccc(=O)[nH]c2=O)[C@@](F)(Br)[C@@H]1O)Oc1ccccc1	0.0753

Test system: Hepatitis C virus
Test: Antiviral activity against HCV genotype 6a expressing wild type NS5B infected in human HuH7 replicon cells assessed as inhibition of viral replication after 4 days by luciferase reporter gene based assay
Type: functional, organism-based, Hepacivirus hominis
Details: subtype 6a, Huh-7, 96 h

SMILES	EC50 [µM]
CC(C)OC(=O)[C@H](C)N[P@](=O)(OC[C@H]1O[C@@H](n2ccc(=O)[nH]c2=O)[C@@](F)(Br)[C@@H]1O)Oc1ccccc1	0.0145

Test system: Hepatitis C virus
Test: Antiviral activity against HCV genotype 1a H77 infected in human HuH7 replicon cells assessed as inhibition of viral replication after 3 days by luciferase reporter gene assay
Type: functional, organism-based, Hepacivirus hominis
Details: subtype 1a H77, Huh-7, 72 h
Procedure, shortened: as §2

SMILES	EC50 [µM]
CC(C)OC(=O)[C@H](C)N[P@](=O)(OC[C@H]1O[C@@H](n2ccc(=O)[nH]c2=O)[C@@](F)(Br)[C@@H]1O)Oc1ccccc1	0.056

Test system: not listed separately
Test: Distribution coefficient, logD of compound by HT-LCMS analysis
Type: physicochemical
Details: octanol/water

SMILES	logD
CC(C)OC(=O)[C@H](C)N[P@](=O)(OC[C@H]1O[C@@H](n2ccc(=O)[nH]c2=O)[C@@](F)(Br)[C@@H]1O)Oc1ccccc1	3.07

Test system: not listed separately
Test: Prodrug conversion in human primary hepatocytes assessed as nucleotide triphosphate level at 100 uM incubated for 4 hrs and followed by compound washout for 20 hrs and measured following 24 hrs incubation period by LC-MS/MS analysis
Type: ADME, cell-based, Hepatocyte
Details: not given
Procedure, shortened: as §5

SMILES	Drug metabolism [µM]
CC(C)OC(=O)[C@H](C)N[P@](=O)(OC[C@H]1O[C@@H](n2ccc(=O)[nH]c2=O)[C@@](F)(Br)[C@@H]1O)Oc1ccccc1	91

Test system: Hepatitis C virus
Test: Antiviral activity against HCV genotype 3a expressing wild type NS5B infected in human HuH7 replicon cells assessed as inhibition of viral replication after 4 days by luciferase reporter gene based assay
Type: functional, organism-based, Hepacivirus hominis
Details: subtype 3a, Huh-7, 96 h

SMILES	EC50 [µM]
CC(C)OC(=O)[C@H](C)N[P@](=O)(OC[C@H]1O[C@@H](n2ccc(=O)[nH]c2=O)[C@@](F)(Br)[C@@H]1O)Oc1ccccc1	0.0127

Test system: not listed separately
Test: Aqueous solubility of compound in pH 7.4 phosphate buffer
Type: physicochemical
Details: not given

SMILES	solubility [µM]
CC(C)OC(=O)[C@H](C)N[P@](=O)(OC[C@H]1O[C@@H](n2ccc(=O)[nH]c2=O)[C@@](F)(Br)[C@@H]1O)Oc1ccccc1	> 200
